Reference: ChEMBL document CHEMBL1125894, “Dual-action cephalosporins: cephalosporin 3'-quaternary ammonium quinolones” (1991)
In brackets after ≈: the same amount, converted by molar mass. Several values for one entry are separate records, joined by “and”; a condition that tells them apart may be missing. Equal values may be shown once.

Experiments:
Format in all cases: functional
Klebsiella pneumoniae [1] = experiment: In vivo activity in murine against Klebsiella pneumoniae A infection after sc administration.
Method in brief: (§1)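 Mouse protection test in CD1 Swiss albino mice (18–20 g). Mice were infected intraperitoneally with 0.5 mL of a diluted bacterial suspension, then treated within 5 min with one 1.0 mL subcutaneous dose at the dorsal base of the neck. Doses ranged from 0.05 to 250 mg/kg, with six mice per group. ED50 was calculated by the Reed–Muench method.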

Enterobacter cloacae [2] = experiment: In vivo activity in murine against Enterobacter cloacae 5699 infection after sc administration.; method in brief: as §1
Escherichia coli [3] = experiment: In vitro antibacterial activity against Escherichia coli 257
Method in brief: (§2)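 Serial 2-fold dilutions in the NCCLS broth microdilution method for aerobic nonfastidious organisms, with an 18-h incubation. The value is reported as the minimum inhibitory concentration (MIC).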

Staphylococcus aureus [4] = experiment: In vitro antibacterial activity against Staphylococcus aureus Smith(MS)
Method in brief: (§3)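 Staphylococci were tested by the standard agar dilution procedure using serial 2-fold dilutions of agent. The value is reported as the MIC.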

Serratia marcescens [5] = experiment: In vitro antibacterial activity against Serratia marcescens SM; method in brief: as §2
Streptococcus pneumoniae [6] = experiment: In vivo activity in murine against Streptococcus pneumoniae 6301 infection after sc administration.; method in brief: as §1
Enterobacter cloacae [7] = experiment: In vitro antibacterial activity against Enterobacter cloacae P99; method in brief: as §2
Citrobacter freundii [8] = experiment: In vivo activity in murine against Citrobacter freundii BS#16 infection after sc administration.
Method in brief: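 CD1 Swiss albino mice (18–20 g) infected intraperitoneally with 0.5 mL diluted bacterial culture suspension. Single subcutaneous treatment within 5 min, 1.0 mL at dorsal base of neck, serial dilutions spanning 0.05–250 mg/kg. Six mice per treatment and control group. ED50 (50% protective dose) derived by Reed and Muench method.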

Streptococcus pyogenes [9] = experiment: In vitro antibacterial activity against Streptococcus pyogenes 4
Method in brief: (§4)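 Broth macrodilution with serial 2-fold dilutions in cation-supplemented Mueller-Hinton broth containing 10% goat serum. The value is reported as the MIC.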

Citrobacter freundii [10] = experiment: In vitro antibacterial activity against Citrobacter freundii BS 16; method in brief: as §2
Staphylococcus aureus [11] = experiment: In vivo activity in murine against Staphylococcus aureus Smith (MS) infection after sc administration.; method in brief: as §1
Enterobacter cloacae [12] = experiment: In vitro antibacterial activity against Enterobacter cloacae 5699; method in brief: as §2
Streptococcus pyogenes [13] = experiment: In vivo activity in murine against Streptococcus pyogenes 4 infection after sc administration.; method in brief: as §1
Escherichia coli [14] = experiment: In vivo activity in murine against Escherichia coli 257 infection after sc administration.; method in brief: as §1
Staphylococcus aureus [15] = experiment: In vitro antibacterial activity against Staphylococcus aureus 95(MR); method in brief: as §3
Klebsiella pneumoniae [16] = experiment: In vitro antibacterial activity against Klebsiella pneumoniae A; method in brief: as §2
Streptococcus pneumoniae [17] = experiment: In vitro antibacterial activity against Streptococcus pneumoniae 6301; method in brief: as §4
Serratia marcescens [18] = experiment: In vivo activity in murine against Serratia marcescens SM infection after sc administration.; method in brief: as §1
Pseudomonas aeruginosa [19] = experiment: In vitro antibacterial activity against Pseudomonas aeruginosa 5712; method in brief: as §2
Staphylococcus aureus [20] = experiment: In vivo activity in murine against Staphylococcus aureus 753(MR) infection after sc administration.; method in brief: as §1
Pseudomonas aeruginosa [21] = experiment: In vivo activity in murine against Pseudomonas aeruginosa 5712 infection after sc administration.
Method in brief: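 Mouse protection test in CD1 Swiss albino mice (18–20 g) infected intraperitoneally with 0.5 mL of diluted P. aeruginosa suspension. Mice received 1.0 mL subcutaneously at the neck base within 5 min of infection and a second treatment 3 h after infection. Doses ranged from 0.05 to 250 mg/kg, with six mice per group. ED50 was calculated by the Reed–Muench method.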

MIC (Escherichia coli [3]): 0.031 µg/mL (≈ 0.0839 µM)
MIC (Staphylococcus aureus [4]): 0.25 µg/mL (≈ 0.677 µM)
MIC (Serratia marcescens [5]): 0.25 µg/mL (≈ 0.677 µM)
MIC (Enterobacter cloacae [7]): 0.031 µg/mL (≈ 0.0839 µM)
MIC (Streptococcus pyogenes [9]): 4 µg/mL (≈ 10.8 µM)
MIC (Citrobacter freundii [10]): 0.25 µg/mL (≈ 0.677 µM)
MIC (Enterobacter cloacae [12]): 0.063 µg/mL (≈ 0.171 µM)
MIC (Staphylococcus aureus [15]): 0.25 µg/mL (≈ 0.677 µM)
MIC (Klebsiella pneumoniae [16]): 0.031 µg/mL (≈ 0.0839 µM)
MIC (Streptococcus pneumoniae [17]): 8 µg/mL (≈ 21.7 µM)
MIC (Pseudomonas aeruginosa [19]): 4 µg/mL (≈ 10.8 µM)
SMILES: CN1CCN(c2c(F)cc3c(=O)c(C(=O)O)cn(CCF)c3c2F)CC1 [FLEROXACIN]
ED50 (Klebsiella pneumoniae [1]): 0.3 mg/kg
ED50 (Enterobacter cloacae [2]): < 2 mg/kg
ED50 (Streptococcus pneumoniae [6]): > 250 mg/kg
ED50 (Citrobacter freundii [8]): 2 mg/kg
ED50 (Staphylococcus aureus [11]): 0.65 mg/kg
ED50 (Streptococcus pyogenes [13]): > 250 mg/kg
ED50 (Escherichia coli [14]): 0.26 mg/kg
ED50 (Escherichia coli [14]; Escherichia coli, sc, read-out: ED50): 0.25 mg/kg
ED50 (Serratia marcescens [18]): < 2 mg/kg
ED50 (Staphylococcus aureus [20]): 2.8 mg/kg
ED50 (Pseudomonas aeruginosa [21]): 14 mg/kg and 31 mg/kg
